Bioassay records: PubChem, several laboratories
Only some compounds are listed: those with a hit (about 2.3% of all), similar ones and a draw of the others.
Rpn11 block = blocks the human proteasome subunit Rpn11; 360,000 compounds, 0.59% hits; human 26S proteasome, Ub4-pepOG fluorescence polarization; 20S core pre-blocked with epoxomicin; O00487; calls only at 20 µM;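 active = inhibition at 20 µM, scaled to each plate's controls, above about 33%, limit read from the data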
CRFR2-BP ag = CRF-BP/CRF-R2 complex agonism; HEK293 CRF-R2/CRF-BP, calcium dye fluorescence (FLIPR); percent of saturating CRF peptide response; activation, % at 13.2 µM; 350,000 compounds, 0.46% hits;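 active = activation of at least 50%, plus an integration ratio under a set limit after plate pattern correction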
TPT1 inh = blocks Candida albicans tRNA 2'-phosphotransferase. recombinant caTPT1, FP RNA substrate dephosphorylation. inhibition, % at 5 µM. 300,000 compounds, 0.81% hits;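 active = inhibition above the mean of all tested compounds plus 3 SD, set per screening campaign, cut at about 24% in these data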
CRFR2-BP antag = blocks CRF-induced signaling of the CRF-BP/CRF-R2 complex | HEK293 CRF-R2/CRF-BP, CRF-induced calcium fluorescence | inhibition, % at 11.8 µM | 350,000 compounds, 0.59% hits;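 active = inhibition of the ligand-induced calcium signal above about 50% at the single tested concentration, limit read from the data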
CSN inh = CSN deneddylation inhibition | Q92905 | Purified CSN, SCF-Nedd8-OG deneddylation, fluorescence polarization | inhibition, % at 12.5 µM | 360,000 compounds, 0.38% hits;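 active = pattern-corrected inhibition above about 35%, with an unprinted fluorescence ratio check between 0.5 and 1.5, limit read from the data, passing the limit was not always enough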
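Assay system: HEK293T-derived human Csn5 enzyme; quantity: 0.24 nM enzyme; medium: Tris/NaCl/DTT buffer, pH 7.5; also added: substrate SCFSkp2-Nedd8OG, 10 nM; doses: 12.5 µM compound; schedule: 90 min reaction at room temperature; signal: FP; read-out: % inhibition of substrate cleavage by Csn5; benchmarks: substrate-only high control, full reaction low control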
HNF4A DNA FP = change in binding of human HNF4 alpha to DNA. P41235. HNF4a-FITC DNA binding, fluorescence polarization, 1 h. activity change, % at 10 µM. 360,000 compounds, 0.3% hits. AID 1224865; in the data active = activity change above about 30%, passing the limit was not always enough
Target sequence (P41235 whole entry, looked up): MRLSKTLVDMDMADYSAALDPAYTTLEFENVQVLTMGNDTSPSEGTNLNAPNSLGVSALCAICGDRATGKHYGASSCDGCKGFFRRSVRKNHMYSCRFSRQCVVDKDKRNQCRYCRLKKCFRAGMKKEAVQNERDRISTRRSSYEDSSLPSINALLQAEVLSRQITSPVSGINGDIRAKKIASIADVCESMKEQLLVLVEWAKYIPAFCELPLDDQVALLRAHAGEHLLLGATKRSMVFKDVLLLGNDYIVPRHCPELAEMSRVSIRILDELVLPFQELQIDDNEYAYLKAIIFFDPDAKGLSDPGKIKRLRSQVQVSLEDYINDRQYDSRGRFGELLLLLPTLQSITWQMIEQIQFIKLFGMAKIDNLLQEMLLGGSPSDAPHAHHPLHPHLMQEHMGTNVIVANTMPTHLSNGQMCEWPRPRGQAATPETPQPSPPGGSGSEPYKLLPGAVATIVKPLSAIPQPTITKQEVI
Of the large screens only hits and unclear results are named; the others gave an inactive call.

Cc1ccc2c(c1)C1C=CCC1C(C(=O)O)N2 (stereo not given)	none (no result: Rpn11 block, CRFR2-BP ag, CRFR2-BP antag, CSN inh, HNF4A DNA FP)
C=CCOC(=O)C1=C(C)NC2(O)c3ccccc3C(=O)C12O (stereo not given)	CRFR2-BP antag 69
CC(NC(=O)NCc1cccnc1)(C(F)(F)F)C(F)(F)F	none
CCn1c(COc2ccccc2C)nc2ccccc21	CRFR2-BP ag 73
CN(CC(=O)Nc1ccc(F)cc1)C(=O)Cn1cnc2ccc([N+](=O)[O-])cc2c1=O	none (no result: TPT1 inh)
c1ccc(Oc2cccc(OCCCCSc3ncccn3)c2)cc1	CRFR2-BP ag 51
O=C1c2ccccc2/C(=C\c2ccc3[nH]ccc3c2)N1c1ccccc1	none (no result: TPT1 inh)
N#C/C(=C(/O)c1ccc([N+](=O)[O-])cc1)c1nc2ccccc2[nH]1	none
Cc1cc(C)cc(OC(=O)CCN2C(=O)c3ccccc3C2=O)c1	none
CCC(N)C12CC3CC(CC(O)(C3)C1)C2 (stereo not given)	none
O=C1S/C(=C\c2ccc(O)c([N+](=O)[O-])c2)C(=O)N1Cc1cccc([N+](=O)[O-])c1	CRFR2-BP antag 91.7
Cc1cc(NC(=O)CCSc2nc(-c3ccco3)cc(C(F)(F)F)n2)no1	CRFR2-BP antag 91.0
COC(=O)c1cccc2c1C(=O)c1cc([N+](=O)[O-])ccc1-2	none (no result: TPT1 inh)
O=C(NC(=S)N1CCCCCC1)c1ccccc1	none (no result: TPT1 inh)
Cc1cc(-c2ccc(N=Nc3c(S(=O)(=O)O)cc4cc(S(=O)(=O)O)cc(N)c4c3O)c(C)c2)ccc1N=Nc1c(S(=O)(=O)O)cc2cc(S(=O)(=O)O)cc(N)c2c1O	TPT1 inh 80.0 (no result: Rpn11 block, CRFR2-BP ag, CRFR2-BP antag, CSN inh, HNF4A DNA FP)
COc1ccc(NC(=O)c2cccc(-n3c(C)ccc3C)c2)c(OC)c1	none
COc1cc2c(cc1[N+](=O)[O-])-c1ccccc1C2	CRFR2-BP ag 87 (no result: TPT1 inh)
COc1cccc(C(=O)Nc2cc(C(=O)NCc3ccc(C)cc3)ccc2N2CCC3(CC2)CC(c2cccc(Br)c2)=NO3)c1	CRFR2-BP antag 66
C#CCOCCOCCOCCNc1nc(N2CCN(C(=O)CCCCCCCCCCNC(=O)Cn3cc(CCCCCN)nn3)CC2)nc(N2CCN(C(=O)CCCCCCCCCCNC(=O)[C@H]([C@@H](C)CC)n3cc(CCCCCN)nn3)CC2)n1	CRFR2-BP ag 89.2, CSN inh 63.6, HNF4A DNA FP 52.4
O=[N+]([O-])c1ccccc1CN1CCN(Cc2ccccn2)CC1	none
Nn1c(SCC(=O)Nc2c(F)cc(F)cc2Br)nnc1C1CCCCC1	CSN inh 108
COc1ccc(Cc2nnc(NC(=O)Nc3ccc(C)cc3)s2)cc1OC	CRFR2-BP antag 83
O=C1S/C(=C\c2ccc(O)c([N+](=O)[O-])c2)C(=O)N1c1ccccc1Cl	CRFR2-BP antag 54.9
CC1CCN(S(=O)(=O)c2ccc3c(c2)NC(=O)CS3)CC1	CRFR2-BP antag 63
Cc1cc(/C=C2\C(=N)N3N=C(C(C)C)SC3=NC2=O)c(C)n1Cc1ccccc1	none
O=C(O)c1cccc2c1C(=O)N(Cc1ccccc1)C2	CRFR2-BP antag 63
COc1ccc(C2=Nn3c(nnc3-c3ccco3)SC2)cc1	CRFR2-BP antag 68
CC1=C(C(=O)OCc2ccccc2)C(c2ccc(-c3ccccc3)cc2)NC(=O)N1CCCCCC(=O)O (stereo not given)	none
O=S(=O)(Nc1nc(-c2sccc2Cl)cs1)c1cc(Cl)ccc1Cl	CRFR2-BP antag 58.8
Cc1ccc(S(=O)(=O)C(CCC(=O)c2ccc(Cl)cc2)C(N)=O)cc1 (stereo not given)	none
COc1cc(OC)cc(C(=O)OCC(=O)Nc2ccc(N3CCCCC3)cc2)c1	none
COc1ccc(C(CNC(=O)c2ccc(C)c(S(=O)(=O)N3CCCCC3)c2)N(C)C)cc1OC (stereo not given)	none
COCCOCC(O)CN1CCN(c2ccc(C)cc2)CC1 (stereo not given)	none
O=c1cnnc(SCc2ccc([N+](=O)[O-])cc2)[nH]1	none
C#CCOCCOCCOCCNc1nc(N2CCOCC2)nc(N2CCN(C(=O)CCCCCCCCCCNC(=O)Cn3cc(CCCCCN)nn3)CC2)n1	none
Cc1cccc(C(=O)NC(=S)Nc2ccccc2C(=O)O)c1	CSN inh 78.5
N#Cc1c(NC(=S)NC(=O)c2ccccc2)sc2c1CCN(CCc1ccccc1)C2	TPT1 inh 98 (no result: Rpn11 block, CRFR2-BP ag, CRFR2-BP antag, CSN inh, HNF4A DNA FP)
CC(SCc1ccccc1)C(=O)Nc1ccc(F)cc1 (stereo not given)	none
O=C(NCCNC1CCC(c2ccccc2)CC1)c1ccc(F)cc1 (stereo not given)	none
CCc1ccc2c(c1)c1nc(C)sc1n2CC	CSN inh 54
CCc1cc(C(=O)Nc2ccccc2N2CCOCC2)sc1C	none (no result: TPT1 inh)
CC(C)CC(=O)N1CCN(Cc2ccc3ccccc3c2)CC1	none
Cc1ccc(Cl)cc1N(CC(=O)N1CCOCC1)S(C)(=O)=O	CRFR2-BP antag 74
O=c1nc(N/N=C/C=C/c2ccccc2)cn[nH]1	CRFR2-BP antag 98.2
O=[N+]([O-])c1ccc(N/N=C/c2sc(N3CCOCC3)nc2-c2ccccc2)c(S(=O)(=O)Nc2ccc(Cl)cc2)c1	CRFR2-BP ag 83, HNF4A DNA FP 59 (no result: TPT1 inh)
Cc1ccc(S(=O)(=O)c2nnn3c2nc(N2CCOCC2)c2ccccc23)c(C)c1	CRFR2-BP antag 106
N#C/C(=C\c1ccc(C(=O)O)cc1)c1nc2sc3c(c2c(=O)[nH]1)CCCC3	CSN inh 70 (not shown: Rpn11 block, TPT1 inh)
CCc1ccc(N(CC)C(=O)Cc2c(C(=O)O)n(C)c3ccccc23)cc1	none
O=C(CCc1ccccc1)NNC(=S)NC(=O)c1ccc(Cl)cc1	CRFR2-BP ag 99 (no result: Rpn11 block, CSN inh, HNF4A DNA FP)
CCOc1ccc(C(=O)NC(C)C2COc3ccccc3O2)cc1 (stereo not given)	none
NNC(=O)c1oc2ccccc2c1-n1cccc1	none
CCOc1ccc(/C=N/NC(=O)C(C)N(c2ccc(OC)cc2)S(C)(=O)=O)cc1OCC (stereo not given)	CRFR2-BP antag 55.1
O=c1cc(-c2ccsc2)oc2cc(-c3ccc4c(c3)OCO4)ccc12	none (no result: TPT1 inh)
COc1ccc2c(c1)CC/C(=C/c1cc(OC)c(OC)c(OC)c1)C2=O	none
COc1cc(/C=C2\SC(=O)N(c3cccc(Cl)c3)C2=O)cc([N+](=O)[O-])c1O	CRFR2-BP antag 53.7 (no result: TPT1 inh)
COc1ccc2c(c1)CO[C@@]21O[C@H](CCO)C[C@H](O)[C@H]1O	none (no result: CRFR2-BP ag, TPT1 inh, CRFR2-BP antag)
Cc1cccc(C(=O)NC(=S)NNC(=O)c2ccccc2Cl)c1	CRFR2-BP ag 152.2
CN(C)CCCOC(=O)C1c2ccccc2Oc2ccccc21	none
COc1ccc(CC(=O)O/N=C(\N)c2ccc(OC)cc2)cc1	none
CCOC(=O)Cn1nc(-c2ccc(Cl)cc2)cc1N	CSN inh 48.5
O=C(CN1CCc2cc3c(cc2C1)OCCCO3)Nc1c(F)cccc1F	none
CC(C)CNc1nnnc2c1sc1nc(N3CCOCC3)c3c(c12)CCCC3	none
CC(=O)Nc1ccc(S(=O)(=O)N2CCC(NC(C)=O)(c3cccc(F)c3)CC2)cc1	CRFR2-BP antag 51
CS(=O)(=O)N(CC(=O)N1CCOCC1)c1cc(Cl)ccc1Cl	none
O=C(CSc1nc(-c2ccco2)cc(C(F)(F)F)n1)NCCCN1CCOCC1	CRFR2-BP antag 50.7
